Data taken from ChEMBL document CHEMBL1123270, “10-Acetyl-10-hydroxyxantho[2,3-f]tetralin 8-glycosides as angular chromophore analogues of anthracyclines: synthesis, redox properties, microsomal oxygen consumption, and antileukemic evaluation” (1986).
Values after ≈ are worked out from the molar mass of the structure shown.

Key:
L1210 = experiment: Antileukemic cytotoxicity was evaluated for the compound against L1210 leukemia; assay type: functional; conditions: Mus musculus, read-out: ID50 (the source's name)
How it was run: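 L1210 cells grown in McCoy's 5A with glutamine, HCO3-, antibiotics and 10% heat-inactivated horse serum, 37 °C, humidified 95:5 air/CO2. Seeded at 10^5 cells/mL; drug added at 10, 1, 0.1 or 0.01 μg/mL final. Cell concentration counted by Coulter Counter after 72 h; ID50 taken as concentration giving 50% growth inhibition.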

Rattus norvegicus = experiment: […] percent activity of doxorubicin was determined as augmentation of normal oxygen uptake by fresh rat liver microsomes used as measure of redox activity; assay type: functional; design: concentration or dose not given beside the values

Structure (SMILES) | IC50 (L1210) [µg/mL] | Activity (Rattus norvegicus) [%]
CC(=O)[C@@H]1Cc2c(c(O)cc3c(=O)c4ccccc4oc23)[C@@H](OC2C[C@@H](NC(=O)C(F)(F)F)[C@@H](OC(=O)c3ccc([N+](=O)[O-])cc3)C(C)O2)C1 (some centres not stated) | 10 (≈ 14.3 µM) | 6
CC(=O)[C@]1(O)Cc2c(c(O)cc3c(=O)c4ccccc4oc23)[C@@H](OC2C[C@@H](NC(=O)C(F)(F)F)[C@@H](OC(=O)c3ccc([N+](=O)[O-])cc3)C(C)O2)C1 (some centres not stated) | 8 (≈ 11.2 µM) | 10
CC(=O)[C@]1(O)Cc2c(c(O)cc3c(=O)c4ccccc4oc23)[C@@H](OC2C[C@@H](NC(=O)C(F)(F)F)[C@@H](O)C(C)O2)C1 (some centres not stated) | > 10 | 3
CC(=O)[C@@H]1Cc2c(c(O)cc3c(=O)c4ccccc4oc23)[C@@H](OC2C[C@@H](NC(=O)C(F)(F)F)[C@@H](O)C(C)O2)C1 (some centres not stated) | 10 (≈ 18.2 µM) | 6
CC(=O)OCC1OC(O[C@H]2C[C@H](C(C)=O)Cc3c2c(O)cc2c(=O)c4ccccc4oc32)[C@@H](NC(=O)C(F)(F)F)C(OC(C)=O)[C@H]1OC(C)=O (some centres not stated) | > 10 | 4
CC(=O)[C@@H]1Cc2c(c(O)cc3c(=O)c4ccccc4oc23)[C@@H](OC2C[C@@H](N)[C@@H](O)C(C)O2)C1 (some centres not stated) | 8 (≈ 17.6 µM) | 10
